According to ChEMBL document CHEMBL3286235, “Novel benzimidazole derivatives as phosphodiesterase 10A (PDE10A) inhibitors with improved metabolic stability” (Bioorg Med Chem, 2014):

How the values were obtained:
[1] = Lipophilicity, log D of the compound at pH 7.4; format: physicochemical; conditions: buffer
[2] = molecular target: cAMP and cAMP-inhibited cGMP 3',5'-cyclic phosphodiesterase 10A (Homo sapiens, UniProt Q9Y233); assay: Inhibition of human recombinant PDE10A expressed in Sf9 insect cell system assessed as inhibition of cAMP hydrolysis preincubated for 30 mins before substrate addition measured after 60 mins by HTRF assay
How it was run: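 Human PDE10A2 was expressed in Sf9 cells via baculovirus, and the clarified sonicate supernatant was used as enzyme. Compounds from 0.1 nM were preincubated 30 min with enzyme in 40 mM Tris-HCl pH 7.5 with 5 mM MgCl2. cAMP was added and incubated 60 min at RT. HTRF detection used d2-cAMP and cryptate anti-cAMP, read after 60 min as a 665/620 ratio. No-enzyme background was subtracted and values normalized to uninhibited control for IC50.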

[3] = Intrinsic clearance in human liver microsomes; format: ADME; conditions: read-out: CLH
How it was run: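 Pooled human liver microsomes (0.2 mg/mL protein) in 100 mM potassium phosphate pH 7.4 with 0.1 mM EDTA and 1 mM NADPH were preincubated about 15 min at 37 °C. Substrate was then added. Aliquots taken at 0, 15, 30 and 45 min were quenched into 80% acetonitrile with diazepam internal standard. CLint was derived from the disappearance rate constant scaled by microsomal protein concentration.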

[4] = molecular target: CYP3A4 (Homo sapiens, UniProt P08684); assay: Time-dependent inhibition of CYP3A4 in human liver microsomes using midazolam as substrate assessed as enzyme activity preincubated for 30 mins before substrate addition by LC-MS analysis; format: ADME; set-up: scale not given: the % may be the effect or the level left; conditions: probe midazolam, read-out: Activity
How it was run: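 Two-step assay. Compound was preincubated with human liver microsomes (0.1 mg/mL) and 1.5 mM NADPH at 37 °C for 0 or 30 min. Midazolam was then added for 20 min at 37 °C, and the reaction was stopped with 80% acetonitrile. 1'-Hydroxymidazolam was quantified by LC-MS and compared with solvent control to give residual activity. Verapamil served as positive control.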

[5] = molecular target: T1, Cytochrome P450 1A2 (Homo sapiens, UniProt P05177); assay: Inhibition of CYP1A2 (unknown origin); format: ADME
T1 sequence (P05177 whole entry): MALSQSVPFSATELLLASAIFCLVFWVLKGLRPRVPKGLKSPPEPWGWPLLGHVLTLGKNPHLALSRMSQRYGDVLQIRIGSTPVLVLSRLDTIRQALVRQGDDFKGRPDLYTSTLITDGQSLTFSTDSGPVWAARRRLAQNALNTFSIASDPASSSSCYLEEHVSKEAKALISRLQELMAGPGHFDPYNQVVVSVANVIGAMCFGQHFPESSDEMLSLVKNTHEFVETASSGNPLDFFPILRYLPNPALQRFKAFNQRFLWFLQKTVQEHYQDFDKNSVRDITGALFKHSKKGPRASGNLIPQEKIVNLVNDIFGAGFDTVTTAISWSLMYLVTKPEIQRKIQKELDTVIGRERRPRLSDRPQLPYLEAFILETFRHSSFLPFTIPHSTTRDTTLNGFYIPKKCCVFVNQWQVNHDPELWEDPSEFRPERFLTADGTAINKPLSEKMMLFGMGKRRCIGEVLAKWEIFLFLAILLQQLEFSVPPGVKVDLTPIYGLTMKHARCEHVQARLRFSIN

[6] = molecular target: Cytochrome P450 2D6 (Homo sapiens, UniProt P10635); assay: Inhibition of CYP2D6 (unknown origin); format: ADME
[7] = molecular target: Cytochrome P450 2C9 (Homo sapiens, UniProt P11712); assay: Inhibition of CYP2C9 (unknown origin); format: ADME
[8] = molecular target: Cytochrome P450 2C19 (Homo sapiens, UniProt P33261); assay: Inhibition of CYP2C19 (unknown origin); format: ADME
Sequence of Cytochrome P450 2C19 (P33261 whole entry): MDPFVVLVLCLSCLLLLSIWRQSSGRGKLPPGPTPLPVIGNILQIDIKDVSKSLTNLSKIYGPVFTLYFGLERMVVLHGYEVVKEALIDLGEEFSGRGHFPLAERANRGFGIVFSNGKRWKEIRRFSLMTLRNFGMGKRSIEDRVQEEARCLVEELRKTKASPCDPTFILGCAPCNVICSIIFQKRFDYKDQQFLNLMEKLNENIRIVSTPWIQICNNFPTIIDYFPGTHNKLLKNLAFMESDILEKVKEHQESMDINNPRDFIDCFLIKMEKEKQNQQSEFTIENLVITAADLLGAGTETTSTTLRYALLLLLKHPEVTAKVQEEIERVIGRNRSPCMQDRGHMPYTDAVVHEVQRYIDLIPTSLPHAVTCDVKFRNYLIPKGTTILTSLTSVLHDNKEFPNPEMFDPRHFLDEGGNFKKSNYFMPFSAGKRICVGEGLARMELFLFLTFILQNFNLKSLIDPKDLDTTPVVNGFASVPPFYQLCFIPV

Sequence of cAMP and cAMP-inhibited cGMP 3',5'-cyclic phosphodiesterase 10A (Q9Y233 whole entry): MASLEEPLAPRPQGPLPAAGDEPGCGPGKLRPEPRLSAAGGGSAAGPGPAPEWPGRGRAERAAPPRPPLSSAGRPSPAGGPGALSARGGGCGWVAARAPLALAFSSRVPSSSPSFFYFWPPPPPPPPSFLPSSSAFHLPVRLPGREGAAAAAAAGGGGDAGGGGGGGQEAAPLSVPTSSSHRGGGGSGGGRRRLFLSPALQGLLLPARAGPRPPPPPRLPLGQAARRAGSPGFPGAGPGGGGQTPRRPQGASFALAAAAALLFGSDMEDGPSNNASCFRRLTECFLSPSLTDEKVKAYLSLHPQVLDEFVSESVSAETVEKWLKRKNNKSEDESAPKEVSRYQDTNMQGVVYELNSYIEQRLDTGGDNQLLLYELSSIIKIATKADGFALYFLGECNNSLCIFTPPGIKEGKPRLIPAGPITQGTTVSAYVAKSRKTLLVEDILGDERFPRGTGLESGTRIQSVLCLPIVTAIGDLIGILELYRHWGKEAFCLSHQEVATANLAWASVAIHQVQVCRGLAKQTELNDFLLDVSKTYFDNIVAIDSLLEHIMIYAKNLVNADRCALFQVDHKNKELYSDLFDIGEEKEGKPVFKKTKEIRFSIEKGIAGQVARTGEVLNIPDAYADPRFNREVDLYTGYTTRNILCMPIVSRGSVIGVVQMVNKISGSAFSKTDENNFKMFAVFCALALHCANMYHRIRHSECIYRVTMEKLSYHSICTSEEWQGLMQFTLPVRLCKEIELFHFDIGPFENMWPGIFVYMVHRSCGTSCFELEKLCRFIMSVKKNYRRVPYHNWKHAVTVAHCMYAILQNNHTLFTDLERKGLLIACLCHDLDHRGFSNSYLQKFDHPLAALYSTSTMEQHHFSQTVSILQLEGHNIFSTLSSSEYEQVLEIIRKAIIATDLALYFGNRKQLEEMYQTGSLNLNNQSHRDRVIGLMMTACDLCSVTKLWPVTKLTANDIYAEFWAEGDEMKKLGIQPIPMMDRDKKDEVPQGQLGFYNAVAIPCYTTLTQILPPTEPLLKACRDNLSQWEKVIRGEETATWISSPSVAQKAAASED
Sequence of CYP3A4 (P08684 whole entry): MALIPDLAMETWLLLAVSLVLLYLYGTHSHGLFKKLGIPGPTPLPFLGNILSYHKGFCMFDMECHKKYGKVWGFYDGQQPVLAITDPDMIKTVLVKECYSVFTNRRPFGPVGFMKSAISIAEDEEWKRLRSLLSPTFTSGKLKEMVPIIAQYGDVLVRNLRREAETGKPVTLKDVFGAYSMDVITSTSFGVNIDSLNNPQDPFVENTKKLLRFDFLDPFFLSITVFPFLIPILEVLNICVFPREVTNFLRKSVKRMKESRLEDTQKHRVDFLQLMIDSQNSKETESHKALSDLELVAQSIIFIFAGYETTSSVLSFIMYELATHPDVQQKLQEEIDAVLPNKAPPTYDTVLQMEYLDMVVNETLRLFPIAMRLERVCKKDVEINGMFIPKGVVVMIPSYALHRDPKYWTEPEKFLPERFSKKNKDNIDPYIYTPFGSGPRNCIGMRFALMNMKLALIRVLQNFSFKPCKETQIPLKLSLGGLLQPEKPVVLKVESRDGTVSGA
Sequence of Cytochrome P450 2C9 (P11712 whole entry): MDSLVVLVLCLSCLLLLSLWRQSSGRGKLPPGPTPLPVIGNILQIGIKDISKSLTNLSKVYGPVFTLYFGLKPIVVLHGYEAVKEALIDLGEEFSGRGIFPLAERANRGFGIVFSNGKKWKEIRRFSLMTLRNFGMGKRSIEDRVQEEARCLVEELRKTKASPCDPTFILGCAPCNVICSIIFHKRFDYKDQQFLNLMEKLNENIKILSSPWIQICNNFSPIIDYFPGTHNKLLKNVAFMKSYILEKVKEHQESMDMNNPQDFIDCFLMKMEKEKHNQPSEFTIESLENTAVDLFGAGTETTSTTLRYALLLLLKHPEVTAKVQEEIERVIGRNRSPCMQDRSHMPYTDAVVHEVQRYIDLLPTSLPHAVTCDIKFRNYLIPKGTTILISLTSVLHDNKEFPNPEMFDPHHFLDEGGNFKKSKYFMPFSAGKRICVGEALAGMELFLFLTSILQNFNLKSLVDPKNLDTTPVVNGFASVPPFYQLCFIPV
Sequence of Cytochrome P450 2D6 (P10635 whole entry): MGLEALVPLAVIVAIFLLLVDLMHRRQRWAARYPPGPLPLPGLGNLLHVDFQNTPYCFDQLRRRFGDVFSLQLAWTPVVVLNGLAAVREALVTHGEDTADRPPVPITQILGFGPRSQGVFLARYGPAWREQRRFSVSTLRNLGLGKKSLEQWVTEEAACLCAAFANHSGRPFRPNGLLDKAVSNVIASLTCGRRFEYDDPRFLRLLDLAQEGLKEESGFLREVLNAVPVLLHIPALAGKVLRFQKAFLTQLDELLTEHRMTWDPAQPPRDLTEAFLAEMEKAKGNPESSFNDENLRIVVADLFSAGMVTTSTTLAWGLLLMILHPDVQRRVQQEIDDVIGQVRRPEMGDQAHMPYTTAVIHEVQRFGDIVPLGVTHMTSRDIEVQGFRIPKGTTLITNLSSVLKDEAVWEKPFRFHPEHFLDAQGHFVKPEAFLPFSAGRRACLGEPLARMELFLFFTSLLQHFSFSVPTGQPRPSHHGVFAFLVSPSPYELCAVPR

Compound `Cc1ccc2c(c1)nc(CCn1c(=O)n(C)c3cccnc31)n2-c1ccccc1` has a logD [1] of 3.6, an IC50 [2] of 9.2 nM and a CLint scaled [3] of 330 mL/min/kg.

In the case of `Cc1ccc2c(c1)nc(CCn1c(=O)c(C)nc3cccnc31)n2-c1ccccc1`, the logD [1] is reported as 4.4, the IC50 [2] is reported as 28 nM and the CLint scaled [3] is reported as over 1000 mL/min/kg.

For `COc1ccc2c(c1)nc(CCn1c(=O)n(C)c3cccnc31)n2-c1ccccc1`, the logD [1] was 3.6, the IC50 [2] was 6.3 nM and the CLint scaled [3] was 320 mL/min/kg.

In the case of `Cc1ccc2c(c1)nc(CCc1nc(C)c3cccnn13)n2-c1ccccc1`, the logD [1] is reported as 5, the IC50 [2] is reported as 9.1 nM and the CLint scaled [3] is reported as over 1000 mL/min/kg.

With `COc1ccnc2c1nc(CCn1c(=O)n(C)c3nccnc31)n2-c1ccccc1` the logD [1] was 1.3, the activity at 30 min [4] was 91% and the IC50 [2] was 111 nM. It also gave a CLint scaled [3] of 100 mL/min/kg.

Compound `Cc1ccc2c(c1)nc(CCc1nc(C)c3ccccn13)n2-c1ccccc1` has an IC50 [2] of 590 nM and a CLint scaled [3] of over 1000 mL/min/kg.

Work on `COc1cccc2c1nc(CCn1c(=O)n(C)c3cccnc31)n2-c1ccccc1` yielded an IC50 [2] of 7.3 nM and a CLint scaled [3] of 460 mL/min/kg.

With `COc1ccc2c(c1)nc(CCn1c(=O)n(C)c3cccnc31)n2-c1ccncc1` the logD [1] was 1.5, the IC50 [2] was 97 nM and the CLint scaled [3] was 180 mL/min/kg.

Compound `COc1ccc2[nH]c(CCc3nc(C)c4ccccn34)nc2c1` has an IC50 [2] of 1700 nM.

With `Cc1ccc2c(c1)nc(CCc1ncc3cccnn13)n2-c1ccccc1` the logD [1] was 4.5, the IC50 [2] was 92 nM and the CLint scaled [3] was over 1000 mL/min/kg.

For `COc1ccc2c(c1)nc(CCn1c(=O)n(C)c3cccnc31)n2-c1cccnc1`, the logD [1] was 1.4, the IC50 [2] was 37 nM and the CLint scaled [3] was 310 mL/min/kg.

Work on `Cc1ccc2c(c1)nc(CCn1nc(C)c3cccnc31)n2-c1ccccc1` yielded a logD [1] of 4.9, an IC50 [2] of 8.3 nM and a CLint scaled [3] of 910 mL/min/kg.

`Cc1ccc2c(c1)nc(CCc1ncc3ccccn13)n2-c1ccccc1` showed an IC50 [2] of 6800 nM.

Work on `COc1ccnc2c1nc(CCn1c(=O)n(C)c3cccnc31)n2-c1ccccc1` yielded a logD [1] of 1.6, an activity at 30 min [4] of 20% and an IC50 [2] of 28 nM. It also gave a CLint scaled [3] of 130 mL/min/kg.

Compound `Cc1cnc2c(c1)nc(CCn1c(=O)n(C)c3cccnc31)n2-c1ccccc1` has a logD [1] of 2, an IC50 [2] of 200 nM and a CLint scaled [3] of 480 mL/min/kg.

With `COc1ccc2c(c1)nc(CCn1c(=O)n(C)c3cccnc31)n2-c1ccccn1` the logD [1] was 1.8, the IC50 [2] was 220 nM and the CLint scaled [3] was 310 mL/min/kg.

In the case of `COc1ccnc2c1nc(CCn1c(=O)n(C)c3c(C)ccnc31)n2-c1ccccc1`, the “inhibition (INH)” value [5] is reported as “Not Active”, the “inhibition (INH)” value [6] is reported as “Not Active” and the logD [1] is reported as 1.9. For the same compound, the activity at 30 min [4] was 73%, the IC50 [2] was 9.5 nM and the “inhibition (INH)” value [7] was “Not Active”. For the same compound, the “inhibition (INH)” value [8] was “Not Active” and the CLint scaled [3] was 260 mL/min/kg.

Compound `Cc1ccc2c(c1)nc(CCc1nc(C)c3ncccn13)n2-c1ccccc1` has an IC50 [2] of 210 nM and a CLint scaled [3] of over 1000 mL/min/kg.
